The record followed here is ChEMBL document CHEMBL1126929, “Syntheses of 2,5- and 2,6-difluoronorepinephrine, 2,5-difluoroepinephrine, and 2,6-difluorophenylephrine: effect of disubstitution with fluorine on adrenergic activity” (J Med Chem, 1993).

One may read the Ki as the equilibrium dissociation constant of an inhibitor or competing ligand from its target. A lower Ki goes with tighter binding. As usually defined, the EC50 is the concentration that produces a half-maximal response. Lower therefore signals an effect from little substance.

Molecules are shown by their SMILES.

The target of assay [1] is T1, Adrenergic receptor alpha-1 (Rattus norvegicus, UniProt P15823+P23944+P43140).
T1 sequence (P15823 whole entry): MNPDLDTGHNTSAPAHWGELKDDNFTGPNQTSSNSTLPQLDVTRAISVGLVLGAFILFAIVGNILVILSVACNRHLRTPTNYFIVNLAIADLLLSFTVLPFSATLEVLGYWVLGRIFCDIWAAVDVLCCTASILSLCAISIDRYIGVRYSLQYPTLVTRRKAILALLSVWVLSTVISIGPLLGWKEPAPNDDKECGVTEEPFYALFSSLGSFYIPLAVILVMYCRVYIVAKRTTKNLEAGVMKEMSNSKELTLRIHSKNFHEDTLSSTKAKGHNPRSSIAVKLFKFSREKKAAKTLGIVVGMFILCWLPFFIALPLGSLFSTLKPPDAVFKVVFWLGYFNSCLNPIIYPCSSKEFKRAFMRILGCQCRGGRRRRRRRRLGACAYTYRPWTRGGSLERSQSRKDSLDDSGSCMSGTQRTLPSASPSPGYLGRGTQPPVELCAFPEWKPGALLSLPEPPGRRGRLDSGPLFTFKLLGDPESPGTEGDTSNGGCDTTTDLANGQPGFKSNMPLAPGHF
T1 sequence (P23944 whole entry): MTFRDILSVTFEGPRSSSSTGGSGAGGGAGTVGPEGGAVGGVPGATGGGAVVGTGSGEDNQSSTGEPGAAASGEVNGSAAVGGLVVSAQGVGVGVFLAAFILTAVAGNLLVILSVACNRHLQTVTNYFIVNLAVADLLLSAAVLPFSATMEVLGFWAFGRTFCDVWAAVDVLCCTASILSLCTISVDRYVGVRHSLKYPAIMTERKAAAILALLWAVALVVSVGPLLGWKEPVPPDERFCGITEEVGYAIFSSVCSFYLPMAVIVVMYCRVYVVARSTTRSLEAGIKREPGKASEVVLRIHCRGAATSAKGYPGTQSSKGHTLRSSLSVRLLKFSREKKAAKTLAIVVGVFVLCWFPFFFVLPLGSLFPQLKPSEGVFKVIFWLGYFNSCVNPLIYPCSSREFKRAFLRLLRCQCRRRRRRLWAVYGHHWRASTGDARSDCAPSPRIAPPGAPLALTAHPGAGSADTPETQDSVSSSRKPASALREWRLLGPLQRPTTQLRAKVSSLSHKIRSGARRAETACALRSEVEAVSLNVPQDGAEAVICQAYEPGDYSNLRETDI
T1 sequence (P43140 whole entry): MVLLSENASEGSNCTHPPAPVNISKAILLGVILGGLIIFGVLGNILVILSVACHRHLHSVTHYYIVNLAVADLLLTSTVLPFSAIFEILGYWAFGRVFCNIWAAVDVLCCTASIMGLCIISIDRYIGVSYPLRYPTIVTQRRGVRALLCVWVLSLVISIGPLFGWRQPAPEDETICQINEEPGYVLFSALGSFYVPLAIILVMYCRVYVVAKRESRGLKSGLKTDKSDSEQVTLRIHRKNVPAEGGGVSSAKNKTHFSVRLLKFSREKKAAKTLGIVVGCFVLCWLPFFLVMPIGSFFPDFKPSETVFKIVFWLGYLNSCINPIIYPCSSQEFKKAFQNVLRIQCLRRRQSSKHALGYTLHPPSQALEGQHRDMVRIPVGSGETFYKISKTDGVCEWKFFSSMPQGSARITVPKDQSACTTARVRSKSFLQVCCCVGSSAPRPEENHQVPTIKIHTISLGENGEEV
Put plainly: Displacement of [3H]WB-4101 from adrenergic alpha 1 receptor of rat cerebral cortical membranes. The format is cell membranes, Membrane. In general terms: Displacement assays read how much labelled ligand stays bound in the presence of the test substance.

The target of assay [2] is Beta-2 adrenergic receptor (Rattus norvegicus, UniProt P10608). Nature of the assay: Binding affinity against adrenergic beta 2 receptor versus 1 nM [3H]dihydroalprenolol in rat […] cerebellar membranes. The format is cell membranes, Cerebellum, Membrane.
The next assay is filed under the species Cavia porcellus. Put plainly: Effective concentration for stimulation of [3H]phosphoinositide formation in guinea pig synaptoneurosomes expressing alpha-1 receptor. The format is functional. A digest of the protocol: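 α1 agonism was read as stimulation of [³H]phosphoinositol formation in guinea pig synaptoneurosomes. EC50 is given as a mean. Efficacy is expressed relative to the parent amine set at 100.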

The target of assay [3] is T2, Adrenergic receptor alpha-2 (Rattus norvegicus, UniProt P22086+P19328+P22909).
T2 sequence (P22086 whole entry): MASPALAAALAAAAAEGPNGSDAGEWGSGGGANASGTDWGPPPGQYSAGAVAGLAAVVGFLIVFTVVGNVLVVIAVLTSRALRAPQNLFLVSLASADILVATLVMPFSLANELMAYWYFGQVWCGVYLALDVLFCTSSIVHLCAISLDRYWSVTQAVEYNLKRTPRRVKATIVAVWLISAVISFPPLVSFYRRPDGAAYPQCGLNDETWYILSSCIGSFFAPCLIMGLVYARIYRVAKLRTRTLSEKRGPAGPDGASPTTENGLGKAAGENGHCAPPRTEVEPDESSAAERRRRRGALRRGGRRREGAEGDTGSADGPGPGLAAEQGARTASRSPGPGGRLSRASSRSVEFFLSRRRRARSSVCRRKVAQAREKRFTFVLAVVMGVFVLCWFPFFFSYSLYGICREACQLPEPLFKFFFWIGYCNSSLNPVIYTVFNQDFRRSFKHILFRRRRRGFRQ
T2 sequence (P19328 whole entry): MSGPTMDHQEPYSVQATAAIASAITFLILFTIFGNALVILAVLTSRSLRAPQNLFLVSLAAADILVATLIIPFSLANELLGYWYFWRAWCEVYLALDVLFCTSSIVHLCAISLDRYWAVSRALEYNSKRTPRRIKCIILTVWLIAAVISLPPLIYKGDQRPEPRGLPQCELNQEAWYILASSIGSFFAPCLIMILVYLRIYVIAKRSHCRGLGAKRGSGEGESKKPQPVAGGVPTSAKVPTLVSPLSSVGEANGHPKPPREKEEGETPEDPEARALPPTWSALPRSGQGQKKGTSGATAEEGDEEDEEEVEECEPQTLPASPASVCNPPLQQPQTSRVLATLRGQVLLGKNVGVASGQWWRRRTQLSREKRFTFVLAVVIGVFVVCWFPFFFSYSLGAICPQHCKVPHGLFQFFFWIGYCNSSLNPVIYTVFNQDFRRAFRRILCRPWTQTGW
T2 sequence (P22909 whole entry): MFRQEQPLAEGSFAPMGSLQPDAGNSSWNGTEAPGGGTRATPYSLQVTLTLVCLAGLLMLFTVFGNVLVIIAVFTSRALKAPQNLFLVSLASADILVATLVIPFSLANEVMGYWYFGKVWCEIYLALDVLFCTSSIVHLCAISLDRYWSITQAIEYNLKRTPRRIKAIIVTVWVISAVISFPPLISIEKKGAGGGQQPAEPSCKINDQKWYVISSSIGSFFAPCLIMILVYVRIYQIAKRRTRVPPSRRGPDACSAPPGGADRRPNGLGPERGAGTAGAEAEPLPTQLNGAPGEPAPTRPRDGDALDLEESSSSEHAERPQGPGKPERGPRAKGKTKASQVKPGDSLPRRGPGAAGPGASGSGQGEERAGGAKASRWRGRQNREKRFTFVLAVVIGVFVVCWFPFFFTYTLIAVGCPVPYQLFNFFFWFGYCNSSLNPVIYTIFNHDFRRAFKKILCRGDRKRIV
Nature of the assay: Displacement of [3H]clonidine from adrenergic alpha 2 receptor of rat cerebral cortical membranes. The format is cell membranes, Membrane.

Assay [4] concerns the target Beta-1 adrenergic receptor (Rattus norvegicus, UniProt P18090). Put plainly: Displacement of [3H]dihydroalprenolol from adrenergic beta 1 receptor of rat cerebral cortical membranes. Format: cell membranes, Membrane.
Another assay has as its target Adrenergic receptor beta (Rattus norvegicus, UniProt P18090+P10608+P26255). Nature of the assay: Stimulation of cyclic AMP accumulation in C6 glioma cells expressing adrenergic beta receptor. Format: functional, cell-based. A digest of the protocol: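 β agonism was read as stimulation of cyclic AMP accumulation in rat C6 glioma cells. EC50 is given as a mean. Efficacy is expressed relative to the parent amine set at 100.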

Beta-1 adrenergic receptor, sequence (P18090 whole entry): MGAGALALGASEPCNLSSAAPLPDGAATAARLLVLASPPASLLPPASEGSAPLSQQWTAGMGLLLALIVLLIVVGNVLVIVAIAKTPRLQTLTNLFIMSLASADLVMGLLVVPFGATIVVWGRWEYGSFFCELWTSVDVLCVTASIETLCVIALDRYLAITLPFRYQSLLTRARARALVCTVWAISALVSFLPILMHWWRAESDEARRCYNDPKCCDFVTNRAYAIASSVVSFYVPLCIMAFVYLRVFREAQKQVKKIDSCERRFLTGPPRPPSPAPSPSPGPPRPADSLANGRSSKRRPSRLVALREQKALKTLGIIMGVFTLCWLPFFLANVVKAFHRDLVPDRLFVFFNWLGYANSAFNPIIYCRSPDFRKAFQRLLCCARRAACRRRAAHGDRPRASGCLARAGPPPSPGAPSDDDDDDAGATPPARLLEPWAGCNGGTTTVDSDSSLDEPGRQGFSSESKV
Beta-2 adrenergic receptor, sequence (P10608 whole entry): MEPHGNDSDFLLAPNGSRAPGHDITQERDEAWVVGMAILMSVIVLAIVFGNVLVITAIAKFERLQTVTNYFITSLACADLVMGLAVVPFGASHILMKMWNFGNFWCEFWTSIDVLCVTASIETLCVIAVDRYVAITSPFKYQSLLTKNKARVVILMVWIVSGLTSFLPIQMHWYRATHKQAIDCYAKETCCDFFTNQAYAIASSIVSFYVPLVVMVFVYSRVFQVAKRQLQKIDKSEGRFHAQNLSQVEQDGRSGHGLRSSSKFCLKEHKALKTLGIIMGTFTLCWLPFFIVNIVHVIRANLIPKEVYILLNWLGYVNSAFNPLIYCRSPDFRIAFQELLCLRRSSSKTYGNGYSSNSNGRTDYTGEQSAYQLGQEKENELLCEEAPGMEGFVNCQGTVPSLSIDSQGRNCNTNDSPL

As for `CNCC(O)c1cc(F)c(O)c(O)c1F` (stereo not given), the Ki in assay [1] turned out to be 39 µM; in assay [2] it was 0.71 µM; in assay [3], 1.2 µM; in assay [4], 2.3 µM. Also, it took 2.6 µM to reach a half-maximal effect in the assay listed under Cavia porcellus (EC50).

Regarding `CNC[C@H](O)c1ccc(O)c(O)c1` [EPINEPHRINE], the inhibition constant (Ki) in assay [4] amounted to 1.2 µM. In other words, the single-digit micromolar range.

In the assay listed under Cavia porcellus, `CNC[C@H](O)c1cccc(O)c1` [PHENYLEPHRINE] displayed an EC50 of 6 µM.

Regarding `NCC(O)c1ccc(O)c(O)c1F` (stereo not given), the inhibitory constant (Ki) was determined as 23 µM in assay [1] and 2.1 µM in assay [3]. Further, the EC50 in the assay filed under Cavia porcellus was greater than 180 µM.

Consider `CNCC(O)c1cccc(O)c1F` (stereo not given), for which the inhibition constant Ki is 17 µM in assay [1], 1.2 µM in assay [3] and 4 µM in assay [4]. In the assay listed under Cavia porcellus, this compound returned an EC50 of 80 µM.

Compound `CNCC(O)c1cc(O)c(O)cc1F` (stereo not given) showed an EC50 on Adrenergic receptor beta greater than 1.5 µM. The inhibition constant (Ki) came to 0.009 µM in assay [3] and 63 µM in assay [4].

For the compound `CNCC(O)c1cc(O)ccc1F` (stereo not given), the Ki in assay [1] was found to be 2.1 µM; in assay [3], 0.23 µM; in assay [4] it was 180 µM. In the assay listed under Cavia porcellus, this compound showed a half-maximal effective concentration (EC50) of 8 µM.

Consider `CNCC(O)c1ccc(O)c(O)c1F` (stereo not given), for which the Ki in assay [3] is 0.066 µM.

In the assay listed under Cavia porcellus, `CNCC(O)c1ccc(F)c(O)c1` (stereo not given) returned an EC50 of 16 µM.

In the case of `NCC(O)c1cc(F)c(O)c(O)c1F` (stereo not given), the inhibitory constant (Ki) in assay [1] turned out to be 24 µM; in assay [3], 3.5 µM; in assay [4] it was 5.6 µM. In the assay listed under Cavia porcellus, this compound gave an EC50 of 83 µM.

With `NCC(O)c1cc(O)c(O)cc1F` (stereo not given), a half-maximal effect in the assay listed under Cavia porcellus (EC50) was put at 4.2 µM.

Turning to `CNCC(O)c1c(F)ccc(O)c1F` (stereo not given), the Ki in assay [1] worked out at 17 µM; in assay [3] it was 0.94 µM; in assay [4], 81 µM. This compound came in with an EC50 in the assay listed under Cavia porcellus of 4.3 µM.

As to `NCC(O)c1c(F)cc(O)c(O)c1F` (stereo not given), the concentration for a half-maximal effect (EC50) on Adrenergic receptor beta and in the assay listed under Cavia porcellus was greater than 100 µM in each case. The Ki was 0.75 µM in assay [3] and greater than 50 µM in assay [4].

`NCC(O)c1cc(O)c(O)c(F)c1` (stereo not given): the Ki in assay [1] stood at 2.3 µM; in assay [2], 5.5 µM; in assay [3], 0.15 µM; in assay [4], 1.5 µM.
